Measured values published in ChEMBL document CHEMBL5661979, “Pharmacological inhibition of BMK1 suppresses tumor growth through promyelocytic leukemia protein” (Cancer Cell, 2010).
Calls of active or inactive are those of the source. No cut-off for these calls is given here.

Tests used:
[1] = molecular target: T1, EKC/KEOPS complex subunit TP53RK (Homo sapiens) (UniProt Q96S44); assay: Inhibition of PRPK in human HeLa cells lysate at 10 uM pre incubated for 15 mins followed by ATP acyl phosphate probe addition and measured after 10 mins by LC-MS/MS analysis relative to control; format: subcellular; details: time 25.0 min
T1 sequence (whole entry): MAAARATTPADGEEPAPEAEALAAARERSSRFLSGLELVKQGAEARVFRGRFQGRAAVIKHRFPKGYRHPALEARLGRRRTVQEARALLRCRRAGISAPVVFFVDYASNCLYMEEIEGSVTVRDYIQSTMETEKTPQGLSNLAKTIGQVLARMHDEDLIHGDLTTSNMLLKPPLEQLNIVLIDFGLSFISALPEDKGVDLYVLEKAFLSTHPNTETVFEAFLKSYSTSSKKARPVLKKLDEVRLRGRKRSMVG

[2] = test system: A549; assay: Antitumor activity against human A549 cells xenografted in NOD/SCID mouse assessed as reduction in BMK activation at 50 mg/kg, ip administered twice a day for 2 days by Western blot analysis; format: functional, organism-based; details: time 2.0 day
How it was run: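 A549 cells (1×10^6, in DMEM) were injected s.c. into the right flank of 6-week-old Nod/Scid mice. On day 21, mice received 50 mg/kg twice daily or carrier; 2 per group. After 2 days, tumors were homogenized in E1A buffer. Western blot read BMK1 activation (mobility shift) and p21, quantified by densitometry normalized to GAPDH.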

[3] = molecular target: Eukaryotic elongation factor 2 kinase (Homo sapiens) (UniProt O00418); assay: Inhibition of EEF2K in human HeLa cells lysate at 2 uM pre incubated for 15 mins followed by ATP acyl phosphate probe addition and measured after 10 mins by LC-MS/MS analysis relative to control; format: subcellular; details: time 25.0 min
[4] = Inhibition of CDK5/PRKX/PRKY in human HeLa cells lysate at 50 uM pre incubated for 15 mins followed by ADP acyl phosphate probe addition and measured after 10 mins by LC-MS/MS analysis relative to control; details: 25 min, condition cancer
How it was run: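 KiNativ profiling in HeLa lysate (5 mg/mL total protein). Lysate incubated 15 min with inhibitor at 50, 10, 2, 0.8 or 0 μM. ATP or ADP acylphosphate probe then added (5 μM final) and reacted 10 min. Reaction stopped with urea and analysed by targeted MS, using up to four fragment ions per kinase peptide-probe conjugate. % inhibition taken against untreated lysate. Run in duplicate.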

[5] = Inhibition of SRC/FYN/YES in human HeLa cells lysate at 2 uM pre incubated for 15 mins followed by ATP acyl phosphate probe addition and measured after 10 mins by LC-MS/MS analysis relative to control; details: 25 min, condition cancer
[6] = molecular target: T2, Phosphatidylinositol 5-phosphate 4-kinase type-2 gamma (Homo sapiens) (UniProt Q8TBX8); assay: Inhibition of PIP5K2C LIP2 site in human HeLa cells lysate at 50 uM pre incubated for 15 mins followed by ATP acyl phosphate probe addition and measured after 10 mins by LC-MS/MS analysis relative to control; format: subcellular; details: time 25.0 min
T2 sequence (whole entry): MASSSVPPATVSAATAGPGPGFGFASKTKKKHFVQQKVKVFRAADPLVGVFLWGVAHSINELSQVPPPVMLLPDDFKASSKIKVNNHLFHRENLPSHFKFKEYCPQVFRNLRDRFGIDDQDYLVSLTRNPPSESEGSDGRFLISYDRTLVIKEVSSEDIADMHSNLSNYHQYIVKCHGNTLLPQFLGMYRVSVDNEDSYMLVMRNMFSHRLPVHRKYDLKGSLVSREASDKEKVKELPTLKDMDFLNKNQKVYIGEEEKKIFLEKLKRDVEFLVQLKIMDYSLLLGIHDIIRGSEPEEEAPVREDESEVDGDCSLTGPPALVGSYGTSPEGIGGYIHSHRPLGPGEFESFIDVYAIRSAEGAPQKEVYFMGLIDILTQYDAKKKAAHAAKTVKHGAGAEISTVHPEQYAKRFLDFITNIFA

[7] = molecular target: Ribosomal protein S6 kinase alpha-3 (Homo sapiens, UniProt P51812); assay: Inhibition of RSK2 domain 1 active form in human HeLa cells lysate at 10 uM pre incubated for 15 mins followed by ATP acyl phosphate probe addition and measured after 10 mins by LC-MS/MS analysis relative to control; format: subcellular; details: time 25.0 min
[8] = test system: Lewis lung carcinoma; assay: Antitumor activity against PML knock down mouse LL2 cells transfected with ad-PML allografted in C57Bl/6 mouse assessed as reduction tumor growth at 50 mg/kg, ip administered on day 8 post implantation measured after 20 days; details: time 12.0 day
[9] = molecular target: Dual specificity mitogen-activated protein kinase kinase 6 (Homo sapiens, UniProt P52564); assay: Inhibition of MAP2K6 in human HeLa cells lysate pre incubated for 15 mins followed by ATP acyl phosphate probe addition and measured after 10 mins by LC-MS/MS analysis; format: subcellular
[10] = molecular target: T3, Serine/threonine-protein kinase Nek9 (Homo sapiens) (UniProt Q8TD19); assay: Inhibition of NEK9 in human HeLa cells lysate at 2 uM pre incubated for 15 mins followed by ADP acyl phosphate probe addition and measured after 10 mins by LC-MS/MS analysis relative to control; format: subcellular; details: time 25.0 min
T3 sequence (whole entry): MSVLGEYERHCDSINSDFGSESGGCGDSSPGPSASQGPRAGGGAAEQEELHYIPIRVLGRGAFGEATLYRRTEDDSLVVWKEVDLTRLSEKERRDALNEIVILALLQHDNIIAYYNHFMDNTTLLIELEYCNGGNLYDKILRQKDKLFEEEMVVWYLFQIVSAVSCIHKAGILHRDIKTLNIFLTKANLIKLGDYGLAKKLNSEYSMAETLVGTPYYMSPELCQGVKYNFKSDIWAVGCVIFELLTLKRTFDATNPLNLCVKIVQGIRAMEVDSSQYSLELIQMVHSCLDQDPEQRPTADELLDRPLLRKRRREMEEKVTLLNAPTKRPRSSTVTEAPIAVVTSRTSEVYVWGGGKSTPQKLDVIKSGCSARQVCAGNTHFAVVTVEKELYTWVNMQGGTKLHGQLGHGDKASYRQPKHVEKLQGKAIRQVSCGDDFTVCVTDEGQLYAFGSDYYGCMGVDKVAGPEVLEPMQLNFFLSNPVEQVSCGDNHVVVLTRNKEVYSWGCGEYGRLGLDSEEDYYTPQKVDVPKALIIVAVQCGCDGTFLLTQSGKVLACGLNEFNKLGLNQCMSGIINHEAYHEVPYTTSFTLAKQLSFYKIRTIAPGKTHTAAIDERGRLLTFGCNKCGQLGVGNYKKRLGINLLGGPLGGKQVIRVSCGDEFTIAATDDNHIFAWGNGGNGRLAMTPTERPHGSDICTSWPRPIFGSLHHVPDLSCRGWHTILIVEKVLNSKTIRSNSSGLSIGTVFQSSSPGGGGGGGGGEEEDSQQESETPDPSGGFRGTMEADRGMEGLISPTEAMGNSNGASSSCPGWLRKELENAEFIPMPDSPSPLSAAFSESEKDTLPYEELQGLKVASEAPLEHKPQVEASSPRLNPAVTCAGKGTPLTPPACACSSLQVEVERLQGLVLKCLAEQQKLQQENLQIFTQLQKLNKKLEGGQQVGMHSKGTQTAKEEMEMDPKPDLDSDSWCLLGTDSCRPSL

Sequence of Dual specificity mitogen-activated protein kinase kinase 6 (P52564 whole entry): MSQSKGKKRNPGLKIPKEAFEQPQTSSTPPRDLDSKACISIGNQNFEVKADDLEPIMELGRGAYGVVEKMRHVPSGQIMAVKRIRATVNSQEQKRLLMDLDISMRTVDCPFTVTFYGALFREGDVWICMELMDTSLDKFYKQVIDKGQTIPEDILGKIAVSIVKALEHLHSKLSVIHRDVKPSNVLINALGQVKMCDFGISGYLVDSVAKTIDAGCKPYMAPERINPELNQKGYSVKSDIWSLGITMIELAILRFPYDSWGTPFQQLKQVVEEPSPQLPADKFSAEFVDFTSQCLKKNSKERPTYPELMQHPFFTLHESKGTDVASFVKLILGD
Sequence of Ribosomal protein S6 kinase alpha-3 (P51812 whole entry, the tested form may be a part): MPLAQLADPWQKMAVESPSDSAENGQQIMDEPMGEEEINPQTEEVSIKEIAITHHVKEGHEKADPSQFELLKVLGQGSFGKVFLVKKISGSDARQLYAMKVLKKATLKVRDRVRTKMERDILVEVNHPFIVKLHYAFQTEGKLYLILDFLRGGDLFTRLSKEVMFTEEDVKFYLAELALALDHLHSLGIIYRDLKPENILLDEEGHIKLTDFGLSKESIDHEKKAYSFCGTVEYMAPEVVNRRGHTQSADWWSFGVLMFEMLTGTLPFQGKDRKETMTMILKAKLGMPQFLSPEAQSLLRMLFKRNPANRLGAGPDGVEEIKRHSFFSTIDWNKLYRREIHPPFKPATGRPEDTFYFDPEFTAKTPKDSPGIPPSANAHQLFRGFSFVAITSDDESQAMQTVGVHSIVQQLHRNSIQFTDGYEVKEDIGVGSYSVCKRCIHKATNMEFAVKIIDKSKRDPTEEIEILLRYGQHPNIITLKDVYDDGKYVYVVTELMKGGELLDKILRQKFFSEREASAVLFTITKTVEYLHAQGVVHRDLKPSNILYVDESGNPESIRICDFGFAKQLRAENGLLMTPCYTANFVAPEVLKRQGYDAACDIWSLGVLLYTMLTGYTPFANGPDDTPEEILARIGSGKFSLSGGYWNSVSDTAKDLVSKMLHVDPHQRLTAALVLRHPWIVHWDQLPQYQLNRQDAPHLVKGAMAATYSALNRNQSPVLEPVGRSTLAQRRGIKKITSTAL
Sequence of Eukaryotic elongation factor 2 kinase (Homo sapiens) (O00418 whole entry): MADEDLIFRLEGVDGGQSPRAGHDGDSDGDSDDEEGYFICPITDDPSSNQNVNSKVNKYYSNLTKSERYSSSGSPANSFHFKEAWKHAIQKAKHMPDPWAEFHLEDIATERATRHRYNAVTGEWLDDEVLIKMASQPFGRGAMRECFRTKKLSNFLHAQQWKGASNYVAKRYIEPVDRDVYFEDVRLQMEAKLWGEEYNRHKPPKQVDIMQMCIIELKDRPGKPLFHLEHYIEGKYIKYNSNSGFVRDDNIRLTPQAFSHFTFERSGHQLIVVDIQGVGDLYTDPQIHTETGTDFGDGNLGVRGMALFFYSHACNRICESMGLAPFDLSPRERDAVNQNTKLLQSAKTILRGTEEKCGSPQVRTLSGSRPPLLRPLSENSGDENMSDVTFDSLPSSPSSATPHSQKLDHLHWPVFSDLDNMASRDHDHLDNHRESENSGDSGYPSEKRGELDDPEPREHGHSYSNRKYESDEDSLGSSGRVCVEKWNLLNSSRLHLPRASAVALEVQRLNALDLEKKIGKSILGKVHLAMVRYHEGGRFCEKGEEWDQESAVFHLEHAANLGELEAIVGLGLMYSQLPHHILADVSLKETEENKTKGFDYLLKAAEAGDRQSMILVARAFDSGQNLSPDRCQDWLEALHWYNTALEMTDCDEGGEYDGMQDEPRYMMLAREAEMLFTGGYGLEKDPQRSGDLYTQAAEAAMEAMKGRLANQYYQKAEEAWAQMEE

For `CCOc1cc(N2CCC(O)CC2)ccc1Nc1ncc2c(n1)N(C)c1ccccc1C(=O)N2C`, the inhibition [1] was -9.7%, the Activity [2] was “Active” and the inhibition [3] was 1.5%. The inhibition at 50 µM [4] was -10%, the inhibition at 2 µM [5] was -29.7% and the inhibition [6] was 12.7%. The inhibition [7] was -6.5%, the Activity [8] was “Active” and the IC50 [9] was > 50 µM. It also gave an inhibition [10] of 0.3%.
